Laboratory results taken from PubChem BioAssay.
Records with an inconclusive call do not appear.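 How the source made its calls, unless noted: active means viability increase at or above a cutoff of the median across tested compounds plus 3 SD (cut at about 8.5% in these data, passing the limit was not always enough); inconclusive means some gains above the cutoff, reason not given; inactive means the rest.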

Columns and labels:
[1] = S. cerevisiae growth inhibition in permissive medium (OD615), pilot counter-assay for S. cerevisiae lifespan shortening project, permissive growth control (AID 705;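 active means growth inhibition above 25% in both replicates, a cutoff set 3 SD above the mean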); settings: OD615, 24 h, at 10 µM, hits give high values
Method in brief: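 System: Engineered DeaD yeast | Buffer or medium: SC raffinose/galactose permissive medium | Incubation: Cells pre-grown 4 h, then 24 h compound exposure, 30 °C humidified | Measured by: Absorbance (optical density) at 615 nm | Read-out: Reduction in yeast growth (OD615)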

[2] = S. cerevisiae growth inhibition in restrictive medium, OD615, pilot screen, restrictive growth control, yeast lifespan reduction project (AID 706;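 active means growth inhibition above a set limit, 3 SD over mean compound inhibition, in both replicates, cut at about 43% in these data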;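 further: modified DeaD lifespan yeast strain shifted to restrictive glucose medium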); settings: OD615, 48 h, at 10 µM, hits give high values
Method in brief: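 Material: modified S. cerevisiae; Medium: glucose-based CSMM-D restrictive medium; Compound dosing: one concentration, 10 µM final, 0.25% DMSO; Incubation: 48 h compound exposure at 30 °C; Measured by: OD615.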

[3] = doxorubicin toxicity protection in MRP-1 cells – H69AR cells, CellTiter-Glo, duplicate, MRP-1 activator project, pilot screen (AID 807); settings: H69AR viability with doxorubicin, CellTiter-Glo luminescence; at 10 µM; hits give high values;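 further: compound pretreatment 18-22 h then 72 h combined with doxorubicin; 0% = doxorubicin alone and 100% = vehicle without doxorubicin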
[4] = viability of HCT116 without oncogenic beta-catenin – human colon tumor cells, pilot screen (AID 823;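 active means cell viability at or below a set limit in both duplicate runs, the limit being the all-compound median minus 4 SD, cut at about 23% in these data, passing the limit was not always enough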;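 further: 0% = wells killed by 20 µM Hyamine and 100% = untreated DMSO cell wells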); settings: HCT116 beta-catenin knockout viability, CellTiter-Glo, 60 h; at 10 µM; hits give low values
[5] = viability of PTEN-null HCT116 cells – cell-based, HCT116 clonal line, CellTiter-Glo, pilot screen (AID 824;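 active means viability at or below 27.92% in each of two runs, the all-compound median minus 4 SD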;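 further: 0% = 20 µM Hyamine control and 100% = vehicle cell control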); settings: HCT116 PTEN-deleted viability, 60 h, at 10 µM, hits give low values
[6] = RAM pathway blockade in budding yeast – dse1pr::URA3 reporter, 5-FOA selection, pilot screen (AID 869;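 active means inhibition over a set limit, the all-compound mean plus 3 SD, in both replicate runs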;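 further: 0% = DMSO wells with no growth and 100% = 10 µM 1-NA-PP1 with full growth; RAM network block rescues cells from 5-FOA so hits raise OD615 growth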); settings: S. cerevisiae dse1pr::URA3 5-FOA growth, OD615, 2 d; at 10 µM; hits give high values; strain carries analog-sensitive mutant Cbk1 kinase
[7] = RAM signaling pathway blockade in yeast – S. cerevisiae, Pdr1DBD-CYC8 efflux-inhibited sensitized strain, primary screen (AID 1298;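 active means RAM network inhibition above 8.4% in each of two replicates, 3 SD over the compound average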;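 further: 0% = DMSO untreated cells without growth and 100% = 10 µM 1-NA-PP1 full growth; higher means more yeast growth rescued from 5-FOA killing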); settings: S. cerevisiae cbk1-as DSE1-URA3 strain, 5-FOA growth OD615, 2 d; at 50 µM; hits give high values

COC(=O)CSC1=C(C#N)C(c2cccc(OC)c2)CC(=O)N1 (configuration not stated)
inactive: growth inhibition [1] -12.2% | growth inhibition [2] -5.83% | viability increase [3] -3.93% | viability [4] 89.1% | viability [5] 90.3% | inhibition [6] 0.41% | RAM network inhibition [7] -1.62%

Cc1c(Br)cc(C(=O)NCCCN2CCOCC2)c(C)c1C
inactive: growth inhibition [1] -0.405% | growth inhibition [2] -4.69% | viability increase [3] -3.23% | viability [4] 94.8% | viability [5] 93.6% | inhibition [6] 0.595% | RAM network inhibition [7] 0.82%

CCOC(=O)C1CCCN(C(=O)c2ccc(CS(=O)(=O)c3ccc(C)cc3)o2)C1 (configuration not stated)
inactive: growth inhibition [1] -0.315% | growth inhibition [2] -6.29% | viability increase [3] -2.78% | viability [4] 110% | viability [5] 101% | inhibition [6] 1.16% | RAM network inhibition [7] 3.23%

CCN1CCN(C(=O)CS(=O)(=O)Cc2nc(-c3ccc(C)cc3)oc2C)CC1
inactive: growth inhibition [1] -5.05% | growth inhibition [2] 3.62% | viability increase [3] -0.17% | viability [4] 85.2% | viability [5] 87.8% | inhibition [6] 0.805% | RAM network inhibition [7] 2.7%

O=C(NC1CCCC1)C(c1ccc(Cl)cc1)N1CCOCC1 (configuration not stated)
inactive: growth inhibition [1] -10.9% | growth inhibition [2] -6.79% | viability increase [3] 1.37% | viability [4] 98.8% | viability [5] 93% | inhibition [6] 1.98% | RAM network inhibition [7] 2.55%

O=CN1CCN(C(C(=O)NC2CCCC2)c2ccc(Cl)cc2)CC1 (configuration not stated)
inactive: growth inhibition [1] -7.98% | growth inhibition [2] 4.62% | viability increase [3] -1.14% | viability [4] 86.2% | viability [5] 88.5% | inhibition [6] 0.795% | RAM network inhibition [7] 2.38%

CC1CCc2c(sc3ncnc(NCCN4CCOCC4)c23)C1 (configuration not stated)
inactive: growth inhibition [1] -7.6% | growth inhibition [2] -5.73% | viability increase [3] -6.47% | viability [4] 96.4% | viability [5] 95% | inhibition [6] 1.02% | RAM network inhibition [7] 5.28%

CC(=O)/C(C(=N)N1CCN(Cc2ccccc2)CC1)=C(\C)O
inactive: growth inhibition [1] -12.7% | growth inhibition [2] -5.25% | viability increase [3] -0.02% | viability [4] 103% | viability [5] 101% | inhibition [6] 2.4% | RAM network inhibition [7] 2.85%

COc1ccc(/C(N)=C/C(=O)C(C)(C)C)cc1
inactive: growth inhibition [1] -14.2% | growth inhibition [2] -11.6% | viability increase [3] 0.55% | viability [4] 96.1% | viability [5] 98.2% | inhibition [6] 2.5% | RAM network inhibition [7] 4.84%

Cn1c2c(c(=O)n(C)c1=O)C(c1cc3c(cc1Br)OCO3)CC(=O)N2 (configuration not stated)
inactive: growth inhibition [1] -4.86% | growth inhibition [2] -4.15% | viability increase [3] -0.66% | viability [4] 105% | viability [5] 99% | inhibition [6] -0.625% | RAM network inhibition [7] 4.1%

CC1=C(C(=O)OCC(C)C)C(c2ccccc2Cl)NC(=O)N1C (configuration not stated)
inactive: growth inhibition [1] -4.34% | growth inhibition [2] -8.57% | viability increase [3] -3.3% | viability [4] 58.5% | viability [5] 67.8% | inhibition [6] 0.59% | RAM network inhibition [7] 1.74%

COc1ccccc1CNC(=O)c1nnc(Cc2ccc(Cl)cc2)o1
inactive: growth inhibition [1] -9.86% | growth inhibition [2] 15.4% | viability increase [3] 2.29% | viability [4] 103% | viability [5] 99.8% | inhibition [6] 1.81% | RAM network inhibition [7] 1.15%

COc1cccc(CN2CCNC(=O)C2CC(=O)O)c1OC (configuration not stated)
inactive: growth inhibition [1] -18.3% | growth inhibition [2] -12.7% | viability increase [3] -2.76% | viability [4] 101% | viability [5] 97% | inhibition [6] 1.81% | RAM network inhibition [7] 2.85%

CNc1nc(SCC(=O)OC)nc(N2CCOCC2)n1
inactive: growth inhibition [1] -11.7% | growth inhibition [2] -14.8% | viability increase [3] -1.78% | viability [4] 93.9% | viability [5] 89.3% | inhibition [6] 1.14% | RAM network inhibition [7] 3.47%

CC(=O)Nc1cc2ccc(OC(C)=O)cc2oc1=O
inactive: growth inhibition [1] -15.3% | growth inhibition [2] -13.9% | viability increase [3] -4.23% | viability [4] 107% | viability [5] 93.8% | inhibition [6] 1.62% | RAM network inhibition [7] 0.82%

c1ccc(-n2ncc3c(NCc4cccnc4)ncnc32)cc1
inactive: growth inhibition [1] -9.01% | growth inhibition [2] 2.41% | viability increase [3] 3.3% | viability [4] 88.1% | viability [5] 83.6% | inhibition [6] 2.49% | RAM network inhibition [7] 0.31%
